# From ChEMBL document CHEMBL1133766, “Enkephalin glycopeptide analogues produce analgesia with reduced dependence liability” (J Med Chem, 2000)
# Key:
# Mus musculus = organism: Mus musculus; experiment: (§1) Opioid receptor activity was evaluated using mouse vas deferens (MVD) assay; assay type: functional, organism-based
# [1] = (§2) Opioid receptor activity was evaluated using guinea pig ileum (GPI) assay; assay type: functional, tissue-based; details: Cavia porcellus
# Mu-type opioid receptor = Mu-type opioid receptor (Homo sapiens, UniProt P35372); experiment: Binding affinity towards Opioid receptor mu 1 was evaluated
# Sequence of Mu-type opioid receptor (P35372 whole entry): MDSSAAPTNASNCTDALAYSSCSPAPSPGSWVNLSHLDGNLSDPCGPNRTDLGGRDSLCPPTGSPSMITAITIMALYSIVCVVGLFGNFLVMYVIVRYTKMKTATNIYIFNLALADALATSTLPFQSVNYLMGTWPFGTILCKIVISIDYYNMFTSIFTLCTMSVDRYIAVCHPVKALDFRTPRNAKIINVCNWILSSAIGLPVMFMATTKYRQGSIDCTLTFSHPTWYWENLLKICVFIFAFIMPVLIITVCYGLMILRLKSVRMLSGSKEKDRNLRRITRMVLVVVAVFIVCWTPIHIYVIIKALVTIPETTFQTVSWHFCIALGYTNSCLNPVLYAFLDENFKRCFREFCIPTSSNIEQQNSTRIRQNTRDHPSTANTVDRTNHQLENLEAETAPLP
# [2] = molecular target: Delta-type opioid receptor (Homo sapiens, UniProt P41143); experiment: Binding affinity towards Opioid receptor delta 1 was evaluated
# Sequence of Delta-type opioid receptor (P41143 whole entry): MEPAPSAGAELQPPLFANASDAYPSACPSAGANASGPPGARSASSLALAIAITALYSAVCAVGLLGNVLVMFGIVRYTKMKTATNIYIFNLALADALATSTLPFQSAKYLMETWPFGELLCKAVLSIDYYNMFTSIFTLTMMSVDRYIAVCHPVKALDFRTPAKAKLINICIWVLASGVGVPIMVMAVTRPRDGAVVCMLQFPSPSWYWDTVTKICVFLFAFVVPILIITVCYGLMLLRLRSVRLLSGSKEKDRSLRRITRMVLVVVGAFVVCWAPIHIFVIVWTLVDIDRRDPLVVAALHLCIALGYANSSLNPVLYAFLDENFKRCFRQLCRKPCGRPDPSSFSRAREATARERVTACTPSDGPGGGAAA
# Rattus norvegicus [3] = experiment: Amount of the drug required to produce 50% antinociception when administered intravenously; value ranges from 8.5-15.2; assay type: functional
# Summary of the method: (§3)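 55 °C tail-flick test after a single injection by the route named in the line, with graded doses giving a dose-response. % antinociception = 100 × [test latency − control latency]/[15 − control latency]. A50 is the amount of drug giving 50% antinociception, derived from the dose-response curve.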
# Rattus norvegicus [4] = experiment: Amount of the drug required to produce 50% antinociception when administered intraperitoneally; value ranges from 21.2-55.5; assay type: functional; summary of the method: as §3
# Rattus norvegicus [5] = experiment: Amount of the drug required to produce 50% antinociception when administered subcutaneously; value ranges from 4.9-10.00; assay type: functional; summary of the method: as §3
# Rattus norvegicus [6] = experiment: Amount of the drug required to produce 50% antinociception when administered intracerebroventricularly; value ranges from 0.01-0.04; assay type: functional; summary of the method: as §3
# Opioid receptor = Opioid receptor (Mus musculus, UniProt P42866+P32300+P33534); experiment: as §1; assay type: tissue-based
# [7] = as §2; assay type: tissue-based; details: Cavia porcellus
# Rattus norvegicus [8] = experiment: Amount of the drug required to produce 50% antinociception when administered intravenously; value ranges from 35.4-60.7; assay type: functional; summary of the method: as §3
# Rattus norvegicus [9] = experiment: Amount of the drug required to produce 50% antinociception when administered intraperitoneally; value ranges from 124.0-151.8; assay type: functional; summary of the method: as §3
# Rattus norvegicus [10] = experiment: Amount of the drug required to produce 50% antinociception when administered intracerebroventricularly; value ranges from 0.05-0.09; assay type: functional; summary of the method: as §3
# Rattus norvegicus [11] = experiment: Amount of the drug required to produce 50% antinociception when administered subcutaneously; value ranges from 15.9-26.0; assay type: functional; summary of the method: as §3
# Rattus norvegicus [12] = experiment: Amount of the drug required to produce 50% antinociception when administered intraperitoneally; value ranges from 11.8-18.0; assay type: functional; summary of the method: as §3
# Rattus norvegicus [13] = experiment: Amount of the drug required to produce 50% antinociception when administered subcutaneously; value ranges from 10.2-17.0; assay type: functional; summary of the method: as §3
# Rattus norvegicus [14] = experiment: Amount of the drug required to produce 50% antinociception when administered intracerebroventricularly; value ranges from 1.8-4.2; assay type: functional; summary of the method: as §3
# Rattus norvegicus [15] = experiment: Amount of the drug required to produce 50% antinociception when administered intravenously; value ranges from 4.9-7.9; assay type: functional; summary of the method: as §3
structure (smiles),measurement,setting,value
CC(C)C[C@H](NC(=O)[C@H](Cc1ccccc1)NC(=O)CNC(=O)[C@H](NC(=O)[C@@H](N)Cc1ccc(O)cc1)[C@H](C)O)C(=O)N[C@@H](CO[C@H]1O[C@@H](CO)[C@H](O)[C@@H](O)[C@H]1O)C(N)=O [listing 1 of 2 here],IC50,Mus musculus,1.6 nM
same,IC50,[1],33.8 nM
same,IC50,Mu-type opioid receptor,8.2 nM
same,IC50,[2],3.4 nM
CC(C)C[C@H](NC(=O)[C@H](Cc1ccccc1)NC(=O)CNC(=O)[C@H](NC(=O)[C@@H](N)Cc1ccc(O)cc1)[C@H](C)O)C(=O)N[C@@H](CO[C@H]1O[C@@H](CO)[C@H](O)[C@@H](O)[C@H]1O)C(N)=O [listing 2 of 2 here],A50,Rattus norvegicus [3],11.4 mM/kg
same,A50,Rattus norvegicus [4],34.3 mM/kg
same,A50,Rattus norvegicus [5],7.2 mM/kg
same,A50,Rattus norvegicus [6],0.02 nM
CC(C)C[C@H](NC(=O)[C@H](Cc1ccccc1)NC(=O)CNC(=O)[C@H](NC(=O)[C@@H](N)Cc1ccc(O)cc1)[C@H](C)O)C(=O)N[C@@H](CO)C(N)=O [listing 1 of 2 here],IC50,Opioid receptor,2.7 nM
same,IC50,Mu-type opioid receptor,4 nM
same,IC50,[7],25 nM
same,IC50,[2],2.4 nM
CC(C)C[C@H](NC(=O)[C@H](Cc1ccccc1)NC(=O)CNC(=O)[C@H](NC(=O)[C@@H](N)Cc1ccc(O)cc1)[C@H](C)O)C(=O)N[C@@H](CO)C(N)=O [listing 2 of 2 here],A50,Rattus norvegicus [8],46.4 mM/kg
same,A50,Rattus norvegicus [9],137.2 mM/kg
same,A50,Rattus norvegicus [10],0.07 nM
same,A50,Rattus norvegicus [11],20.3 mM/kg
CN1CC[C@]23c4c5ccc(O)c4O[C@H]2[C@@H](O)C=C[C@H]3[C@H]1C5 [MORPHINE],A50,Rattus norvegicus [12],14.6 mM/kg
same,A50,Rattus norvegicus [13],13.2 mM/kg
same,A50,Rattus norvegicus [14],2.7 nM
same,A50,Rattus norvegicus [15],6.3 mM/kg
